Source: PubChem
SR-BI uptake up: enhances SR-BI lipid uptake from DiI-HDL | hit rate 0.096% among 320,000 | AID 504775 | CHO ldlA[mSR-BI] cells, DiI-HDL uptake fluorescence, 3 h; 100 = double the neutral-control signal | activation, % at 12.5 µM;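 active = mean replicate activation of at least 60% and every replicate at or above 60%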
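Test system: SR-BI-overexpressing, LDLR-lacking CHO cells. Measured by: DiI fluorescence, bottom read. Medium: Ham's F12 with 0.5% BSA, HEPES 25 mM, pH 7.4. Timing: 3 h uptake period with compound, 37 °C.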
AHR activator: activators of human aryl hydrocarbon receptor; P35869; AHR-responsive luciferase reporter cells, luminescence; activation, % at 5 µM; hit rate 2.5% among 320,000; in the data active = activation above about 47%
Yeast superoxide: lowers age-related superoxide in aged yeast cells | S. cerevisiae aged cells, superoxide DHE fluorescence; hits give low values | superoxide response (% of plate mean), % at 10 µM | hit rate 0.18% among 330,000 | AID 2690;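 active = superoxide response under a set limit, about three screen SD below normal, cut at about 65% in these data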;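 also: yeast aged for seven days with compound at 30 °C before DHE staining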
SR-BI DiI inh: mouse SR-BI HDL lipid transfer inhibition; Q61009; ldlA[mSR-BI] CHO cells, DiI-HDL uptake fluorescence, 3 h; inhibition, % at 12.5 µM; hit rate 0.96% among 320,000; AID 488896;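 active = mean replicate inhibition of at least 70% and a set share of replicates each scoring 70 or more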
Target sequence (Q61009 whole entry, looked up): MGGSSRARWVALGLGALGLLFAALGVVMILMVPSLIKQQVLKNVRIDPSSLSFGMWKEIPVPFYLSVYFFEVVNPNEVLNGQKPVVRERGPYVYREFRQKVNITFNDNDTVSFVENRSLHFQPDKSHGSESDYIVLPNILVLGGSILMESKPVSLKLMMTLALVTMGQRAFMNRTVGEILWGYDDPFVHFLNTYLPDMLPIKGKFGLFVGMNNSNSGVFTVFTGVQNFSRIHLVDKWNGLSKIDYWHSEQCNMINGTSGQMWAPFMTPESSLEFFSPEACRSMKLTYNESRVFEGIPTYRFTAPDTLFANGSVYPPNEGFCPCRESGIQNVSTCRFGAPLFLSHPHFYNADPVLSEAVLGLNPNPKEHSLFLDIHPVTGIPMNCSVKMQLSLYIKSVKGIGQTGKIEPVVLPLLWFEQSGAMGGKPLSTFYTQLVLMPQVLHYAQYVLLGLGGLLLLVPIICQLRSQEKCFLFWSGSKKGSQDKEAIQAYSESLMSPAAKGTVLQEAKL
Lipid droplet: modulators of hepatic lipid droplet formation; inhibition, % at 6.5 µM; AID 1656; AML12 mouse hepatocytes, oleate lipid droplets, BODIPY imaging; hit rate 0.4% among 240,000;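 active = lipid droplet intensity inhibited by at least 50%, with more than 500 cells counted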
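System: AML12 hepatocytes (mouse). Probe or stimulus: oleic acid at 100 µM to induce lipid droplet formation. Times: overnight treatment with compound plus oleate. Detection: Image-based BODIPY and DAPI two-channel analysis. Evaluation: percent inhibition of filter-corrected integrated lipid droplet intensity per well.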
SMARCA2 activ: increases SMARCA2 function in MMTV reporter cells. MG213 cells, MMTV-luciferase reporter, dexamethasone, overnight. activation, % at 9.1 µM. hit rate 1% among 370,000; in the data active = activation above about 7.8%
Numbers stand for hits. Rows were chosen to be rich in hits. Some 4.3% of all compounds tested hit in one or more screens of this group.

For COc1ccc(/C=c2\s/c(=C/C(=O)c3ccc(C)cc3)[nH]c2=O)cc1OC the results were SR-BI uptake up inactive, AHR activator inactive, Yeast superoxide inactive, SR-BI DiI inh 74.3, Lipid droplet inactive and SMARCA2 activ inactive.
Screening C[C@@H]1COc2cccc(N3CCCC3)c2S(=O)(=O)N1 returned SMARCA2 activ inactive.
For COc1ccc(NC(C)=O)cc1NC(=O)c1ccc2ccccc2c1 the results were SR-BI uptake up inactive, AHR activator 73.6, Yeast superoxide inactive, SR-BI DiI inh inactive, Lipid droplet inactive and SMARCA2 activ inactive.
`CN(C)C(=O)c1ccc(NC(=O)c2cc(-c3ccco3)nc3ccccc23)cc1` gave SR-BI uptake up inactive, Yeast superoxide inactive, SR-BI DiI inh inactive, Lipid droplet inactive and SMARCA2 activ inactive.
Screening COc1ccc(S[C@]2(C(=O)N3CCN(c4ncccn4)CC3)CC(=O)N(P(=O)(OC)OC)[C@@H]2c2ccc(OC)cc2)cc1 returned SMARCA2 activ inactive.
For COc1ccc(-c2cc3nc(C)cc(C)n3n2)cc1 the results were SR-BI uptake up inactive, AHR activator inactive, Yeast superoxide inactive, SR-BI DiI inh inactive, Lipid droplet inactive and SMARCA2 activ inactive.
COc1ccc(C[C@H]2CN3C(=NC[C@@H]3Cc3ccccc3)N2CCNC(=O)c2ccc(C)c(Br)c2)cc1 was read as SR-BI uptake up inactive, AHR activator inactive, Yeast superoxide inactive, SR-BI DiI inh inactive and Lipid droplet inactive.
Screening COc1ccc(Nc2c3ccccc3nc3ccccc23)cc1 returned SR-BI uptake up inactive, AHR activator inactive, Yeast superoxide inactive, SR-BI DiI inh inactive, Lipid droplet inactive and SMARCA2 activ inactive.
For CCN1CCCC1CNC(=O)c1cc2cc(F)ccc2[nH]1 (configuration not stated) the results were SR-BI uptake up inactive, AHR activator 67, Yeast superoxide inactive, SR-BI DiI inh inactive and SMARCA2 activ inactive.
Screening CC(Sc1nnc2ccccn12)C(=O)Nc1ncc(Cl)cc1Cl (configuration not stated) returned SR-BI uptake up inactive, AHR activator inactive, Yeast superoxide inactive, SR-BI DiI inh inactive and SMARCA2 activ inactive.
Screening O=C(O)c1ccc(N2C(=O)CC(SC(=Nc3ccccc3)Nc3ccccc3)C2=O)cc1 (configuration not stated) returned SR-BI uptake up inactive, AHR activator inactive, Yeast superoxide inactive, SR-BI DiI inh inactive, Lipid droplet inactive and SMARCA2 activ inactive.
Screening S=C(NCc1cccc(Cl)c1)OC1CCC12CCC(c1ccccc1)CC2 (configuration not stated) returned SMARCA2 activ inactive.
CSc1ncc(Cl)c(C(=O)Nc2cccc3ccccc23)n1 was read as SR-BI uptake up inactive, AHR activator inactive, Yeast superoxide inactive, SR-BI DiI inh inactive, Lipid droplet inactive and SMARCA2 activ inactive.
Screening CC1(C)CC(=O)C=C(c2ccc3c(c2)OCO3)C1 returned SR-BI uptake up inactive, AHR activator 59, Yeast superoxide inactive, SR-BI DiI inh inactive and SMARCA2 activ inactive.
For CCOC(=O)c1cc(CC)sc1NC(=O)Cc1ccccc1 the results were SR-BI uptake up inactive, AHR activator inactive, Yeast superoxide inactive, SR-BI DiI inh inactive, Lipid droplet inactive and SMARCA2 activ inactive.
OCc1ccccc1OCc1ccccc1 was read as SMARCA2 activ inactive.
CSc1ccc(/C=N/Nc2ccc(Cl)c(C(=O)O)c2)cc1 was read as SR-BI uptake up inactive, AHR activator inactive, Yeast superoxide inactive, SR-BI DiI inh inactive, Lipid droplet inactive and SMARCA2 activ 7.9.
`O=C(N/N=C/c1cc([N+](=O)[O-])ccc1O)c1cc(-c2ccccc2)nc2ccccc12` gave SR-BI uptake up inactive, AHR activator inactive, Yeast superoxide inactive, SR-BI DiI inh 129, Lipid droplet inactive and SMARCA2 activ inactive.
Screening COC(=O)N/N=C/c1ccc(-c2cccc(Cl)c2)o1 returned SR-BI uptake up inactive, AHR activator inactive, Yeast superoxide inactive, SR-BI DiI inh inactive, Lipid droplet inactive and SMARCA2 activ inactive.
COc1ccc(/C=N\NC(=O)c2cccc(F)c2)cc1COc1ccccc1 was read as SR-BI uptake up inactive, AHR activator 63.9, Yeast superoxide inactive, SR-BI DiI inh inactive and SMARCA2 activ inactive.
`C#CCN1CC(COc2ccccc2)Oc2cccc(Oc3ccc(OC)cc3)c2S1(=O)=O` (configuration not stated) gave SMARCA2 activ inactive.
Cc1ccc(NC(=O)CN2CCc3cc4c(cc3C2)OCCCO4)cc1 was read as SR-BI uptake up inactive, AHR activator inactive, Yeast superoxide inactive, SR-BI DiI inh inactive, Lipid droplet inactive and SMARCA2 activ inactive.
`O=C(CN1CCN(c2cccc(C(F)(F)F)c2)CC1)Nc1ccc2c(c1)OCCCO2` gave SMARCA2 activ inactive.
C=CCNc1nc(-c2cccc(OC)c2O)nc2ccccc12 was read as SR-BI uptake up inactive, AHR activator inactive, Yeast superoxide inactive, SR-BI DiI inh 75.9 and SMARCA2 activ inactive.
For CCOC(=O)c1c(C)[nH]c(C)c1S(=O)(=O)N(C)CC(=O)Nc1cc(C)ccc1OC the results were SR-BI uptake up inactive, AHR activator 55, Yeast superoxide inactive, SR-BI DiI inh inactive, Lipid droplet inactive and SMARCA2 activ inactive.
CC(/C=N/NC(=O)c1cc(-c2ccncc2)nc2ccccc12)=C\c1ccco1 was read as SR-BI uptake up inactive, AHR activator inactive, Yeast superoxide inactive, SR-BI DiI inh inactive and Lipid droplet inconclusive.
